Test results published in ChEMBL document CHEMBL3045973, “Synthesis and insecticidal activity of novel 4beta-halogenated benzoylamino podophyllotoxins against Pieris rapae Linnaeus” (2002).
The source made the active and inactive calls. The rule behind the calls is not given here.

Tests used:
Pieris rapae [1] = test: Insecticidal activity against fifth-instar larvae of Pieris rapae fed on compound treated cabbage leaf assessed as loss of body fluid at 250 ppm dipped for 3 secs measured after 48 hr relative to control; format: functional, organism-based
Pieris rapae [2] = test: Insecticidal activity against fifth-instar larvae of Pieris rapae fed on compound treated cabbage leaf assessed as delay in metamorophosis at 250 ppm dipped for 3 secs relative to control; format: functional, organism-based
Summary of the method: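 Fifth-instar P. rapae larvae dosed by the leaf-dipping method at 250 ppm. Development time from larva to adulthood was compared with a control group.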

Pieris rapae [3] = test: Insecticidal activity against fifth-instar larvae of Pieris rapae fed on compound treated cabbage leaf assessed as mortality at 250 ppm dipped for 3 secs measured after 10 days (reference value: 6.67 1.56%); format: functional
Pieris rapae [4] = test: Insecticidal activity against fifth-instar larvae of Pieris rapae fed on compound treated cabbage leaf assessed as inhibition of reproduction in pupated adultoids at 250 ppm dipped for 3 secs relative to control; format: functional, organism-based
Pieris rapae [5] = test: Insecticidal activity against fifth-instar larvae of Pieris rapae fed on compound treated cabbage leaf assessed as paralysis at 250 ppm dipped for 3 secs measured after 48 hr relative to control; format: functional, organism-based
Pieris rapae [6] = test: Insecticidal activity against fifth-instar larvae of Pieris rapae fed on compound treated cabbage leaf assessed as mortality at 250 ppm dipped for 3 secs measured after 5 days (reference value: 0%); format: functional
Pieris rapae [7] = test: Insecticidal activity against fifth-instar larvae of Pieris rapae fed on compound treated cabbage leaf assessed as change in spontaneous movement at 250 ppm dipped for 3 secs measured after 24 hr relative to control; format: functional, organism-based
Pieris rapae [8] = test: Insecticidal activity against fifth-instar larvae of Pieris rapae fed on compound treated cabbage leaf assessed as immobilization at 250 ppm dipped for 3 secs measured after 48 hr relative to control; format: functional, organism-based
Pieris rapae [9] = test: Insecticidal activity against fifth-instar larvae of Pieris rapae fed on compound treated cabbage leaf assessed as mortality at 250 ppm dipped for 3 secs measured after 15 days (reference value: 10 1.22%); format: functional

Row | Structure (SMILES) | Activity (Pieris rapae [1]) | Activity (Pieris rapae [2]) | mortality (Pieris rapae [3]) [%] | Activity (Pieris rapae [4]) | Activity (Pieris rapae [5]) | mortality (Pieris rapae [6]) [%] | Activity (Pieris rapae [7]) | Activity (Pieris rapae [8]) | mortality (Pieris rapae [9]) [%]
1 | COc1cc([C@@H]2c3cc4c(cc3[C@@H](NC(=O)c3ccc(Br)cc3)[C@H]3COC(=O)[C@H]23)OCO4)cc(OC)c1OC | Active | Active | 51.85 | Active | Active | 14.81 | Active | Active | 85.97
2 | COc1cc([C@@H]2c3cc4c(cc3[C@@H](NC(=O)c3cccc(Cl)c3)[C@H]3COC(=O)[C@H]23)OCO4)cc(OC)c1OC | Active | Active | 54.25 | Active | Active | 16.56 | Active | Active | 94.73
3 | COc1cc([C@@H]2c3cc4c(cc3[C@@H](NC(=O)c3ccccc3Cl)[C@H]3COC(=O)[C@H]23)OCO4)cc(OC)c1OC | Active | Active | 36.36 | Active | Active | 4.54 | Active | Active | 65.56
4 | COc1cc([C@@H]2c3cc4c(cc3[C@@H](NC(=O)c3cccc(I)c3)[C@H]3COC(=O)[C@H]23)OCO4)cc(OC)c1OC | Active | Active | 40.71 | Active | Active | 8.35 | Active | Active | 69.69
5 | COc1cc([C@@H]2c3cc4c(cc3[C@@H](NC(=O)c3ccccc3I)[C@H]3COC(=O)[C@H]23)OCO4)cc(OC)c1OC | Active | Active | 48.36 | Active | Active | 12.62 | Active | Active | 69.69
6 | COc1cc([C@@H]2c3cc4c(cc3[C@@H](NC(=O)c3cccc(Br)c3)[C@H]3COC(=O)[C@H]23)OCO4)cc(OC)c1OC | Active | Active | 69.23 | Active | Active | 46.15 | Active | Active | 85.42
7 | COc1cc([C@@H]2c3cc4c(cc3[C@@H](N)[C@H]3COC(=O)[C@H]23)OCO4)cc(OC)c1OC [4BETA-NH2-PODOPHYLLOTOXIN] | Active | Active | 36.43 | Active | Active | 21.69 | Active | Active | 49.48
8 | COc1cc([C@@H]2c3cc4c(cc3[C@@H](NC(=O)c3ccc(Cl)cc3)[C@H]3COC(=O)[C@H]23)OCO4)cc(OC)c1OC | Active | Active | 72.08 | Active | Active | 36.84 | Active | Active | 94.95
9 | COc1cc([C@@H]2c3cc4c(cc3[C@@H](NC(=O)c3cccc(F)c3)[C@H]3COC(=O)[C@H]23)OCO4)cc(OC)c1OC | Active | Active | 49.46 | Active | Active | 18.57 | Active | Active | 86.7
10 | COc1cc([C@@H]2c3cc4c(cc3[C@@H](NC(=O)c3ccccc3F)[C@H]3COC(=O)[C@H]23)OCO4)cc(OC)c1OC | Active | Active | 46.41 | Active | Active | 22.68 | Active | Active | 68.42
11 | COc1cc([C@@H]2c3cc4c(cc3[C@@H](NC(=O)c3ccccc3Br)[C@H]3COC(=O)[C@H]23)OCO4)cc(OC)c1OC | Active | Active | 44.78 | Active | Active | 4.35 | Active | Active | 74.74
12 | CCOP(=S)(OCC)Oc1ccc([N+](=O)[O-])cc1 [PARATHION] |  |  |  |  |  | 100 |  |  | 
13 | COc1cc([C@@H]2c3cc4c(cc3[C@H](O)[C@H]3COC(=O)[C@H]23)OCO4)cc(OC)c1OC [PODOFILOX] | Active | Active | 53.36 | Active | Active | 34.02 | Active | Active | 74.74
14 | COc1cc([C@@H]2c3cc4c(cc3[C@@H](NC(=O)c3ccc(I)cc3)[C@H]3COC(=O)[C@H]23)OCO4)cc(OC)c1OC | Active | Active | 48.28 | Active | Active | 20.73 | Active | Active | 73.87
15 | COc1cc([C@@H]2c3cc4c(cc3[C@@H](NC(=O)c3ccc(F)cc3)[C@H]3COC(=O)[C@H]23)OCO4)cc(OC)c1OC | Active | Active | 44.74 | Active | Active | 11.11 | Active | Active | 66.76
